The values that follow come from ChEMBL document CHEMBL1132454 (J Med Chem, 1999).

The target in assay [1] is T1, Norepinephrine transporter (Rattus norvegicus, UniProt Q9WTR4). Nature of the assay: The compound was tested for binding affinity nisoxatine ligand; IA = inactive. An outline of the steps:
(§1)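 Rat frontal cortex membranes (male Sprague–Dawley) in 50 mM Tris/120 mM NaCl/5 mM KCl pH 7.4; 8 mg wet tissue with 0.5 nM [3H]nisoxetine, 60 min at 0–4 °C; 1 μM desipramine for nonspecific; filtration, scintillation counting.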

Assay [2] concerns the target T2, Sodium-dependent dopamine transporter (Rattus norvegicus, UniProt P23977). Nature of the assay: Inhibition of Dopamine uptake in male Sprague-Dawley rats using [3H]DA ligand.
Assay [3] has as its target T2, Sodium-dependent dopamine transporter. Nature of the assay: (§2) Binding affinity Sprague-Dawley rats using [3H]WIN-35428 ligand. An outline of the steps: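 Rat caudate-putamen membranes washed in ice-cold Krebs-HEPES pH 7.4, ~0.3% w/v (150–300 μg protein). Drug added 5 min before 1.5 nM [3H]WIN 35,428; 1 h on ice; filtration.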
In assay [4] the target is T3, Sodium-dependent serotonin transporter (Rattus norvegicus, UniProt P31652). Nature of the assay: Binding affinity against Serotonin transporter in male Sprague-Dawley rats using [3H]paroxetine ligand; IA = inactive. An outline of the steps: (§3)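 Frozen rat midbrain membranes in 50 mM Tris, 120 mM NaCl, 5 mM KCl pH 7.4; 1.5 mg wet tissue per tube with 0.2 nM [3H]paroxetine, 90 min at room temperature; nonspecific defined with 1 μM citalopram; filtration and scintillation counting.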

Assay [5] is described as follows: (§4) Binding affinity of Sigma opioid receptor type 1 in Guinea pig brain membranes using [3H]pentazocine ligand. Type of assay: cell membranes, Membrane. An outline of the steps:
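σ1 sites: guinea pig brain membranes minus cerebella (350–500 μg protein) with 3 nM [3H](+)-pentazocine in 50 mM Tris-HCl pH 8.0, 120 min at 25 °C; 10 μM haloperidol for nonspecific; filtration on polyethyleneimine-soaked filters. IC50 converted to Ki via Cheng–Prusoff.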

Assay [6] has as its target Sigma intracellular receptor 2 (Rattus norvegicus, UniProt Q5U3Y7). Nature of the assay: The compound was tested for binding affinity of Sigma opioid receptor type 2 in rat liver membranes using [3H]DTG ligand. Type of assay: cell membranes, Membrane. An outline of the steps:
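σ2 sites: male Sprague–Dawley rat liver membranes (160 μg protein), 5 nM [3H]DTG plus 1 μM dextrallorphan masking σ1, 50 mM Tris-HCl pH 8.0, 120 min at 25 °C; 10 μM haloperidol nonspecific; filtration. IC50 converted to Ki by Cheng–Prusoff.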

For assay [7], the target named is T1, Norepinephrine transporter. Put plainly: (§5) The compound was tested for binding affinity nisoxatine ligand. An outline of the steps:
as §1

In assay [8] the target is T3, Sodium-dependent serotonin transporter. Nature of the assay: (§6) Binding affinity against Serotonin transporter in male Sprague-Dawley rats using [3H]paroxetine ligand. An outline of the steps:
as §3

In assay [9] the target is T1, Norepinephrine transporter. The description is as §5. An outline of the steps:
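Male Sprague-Dawley rat frontal cortex membranes in 50 mM Tris, 120 mM NaCl, 5 mM KCl, pH 7.4; 8 mg original wet tissue per tube. Incubation with 0.5 nM [3H]nisoxetine for 60 min at 0-4 °C. Nonspecific binding with 1 μM desipramine. Filtration and scintillation counting; Ki from at least three experiments in triplicate.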
The source holds these as a separate data set.

Assay [10] addresses T3, Sodium-dependent serotonin transporter. The assay is described as §6. An outline of the steps:
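Male Sprague-Dawley rat midbrain membranes in 50 mM Tris, 120 mM NaCl, 5 mM KCl, pH 7.4; 1.5 mg original wet tissue per tube. Incubation with 0.2 nM [3H]paroxetine for 90 min at room temperature. Nonspecific binding with 1 μM citalopram. Filtration and scintillation counting; Ki from at least three experiments in triplicate.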
This is another data set of the same source.

The target in assay [11] is T2, Sodium-dependent dopamine transporter. The assay is described as §2. An outline of the steps:
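Rat caudate-putamen membranes washed in modified Krebs-HEPES buffer, pH 7.4; 150-300 μg protein per tube. Filtration read-out; Ki by nonlinear least-squares fit; at least three independent experiments.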
The source holds these as a separate data set.

A short description of assay [12]: as §4. The format is cell membranes, Membrane. An outline of the steps: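 Guinea pig brain membranes (minus cerebella), 350–500 μg protein, with 3 nM [3H](+)-pentazocine in 50 mM Tris-HCl pH 8.0 for 120 min at 25 °C. Nonspecific binding with 10 μM haloperidol. Filtration, then overnight extraction and counting. IC50 from curve fit, converted to Ki by Cheng-Prusoff.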
The source holds these as a separate data set.

Bounds are passed on as bounds.

T1 sequence (Q9WTR4 whole entry): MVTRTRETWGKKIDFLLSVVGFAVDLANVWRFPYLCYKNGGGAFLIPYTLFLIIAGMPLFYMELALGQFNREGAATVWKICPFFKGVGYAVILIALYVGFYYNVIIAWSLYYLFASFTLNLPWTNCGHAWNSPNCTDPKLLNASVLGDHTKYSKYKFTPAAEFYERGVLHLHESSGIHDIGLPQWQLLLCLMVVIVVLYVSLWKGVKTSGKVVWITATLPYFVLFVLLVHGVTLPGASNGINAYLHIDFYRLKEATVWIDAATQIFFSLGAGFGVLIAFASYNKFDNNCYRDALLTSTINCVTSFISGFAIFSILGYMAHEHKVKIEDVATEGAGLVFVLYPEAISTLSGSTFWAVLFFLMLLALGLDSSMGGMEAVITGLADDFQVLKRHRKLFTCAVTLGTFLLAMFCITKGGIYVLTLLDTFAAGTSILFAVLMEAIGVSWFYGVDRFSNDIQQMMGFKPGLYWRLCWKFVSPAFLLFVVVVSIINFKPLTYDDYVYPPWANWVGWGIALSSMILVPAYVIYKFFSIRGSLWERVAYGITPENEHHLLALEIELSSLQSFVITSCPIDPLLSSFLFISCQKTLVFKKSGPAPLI
T2 sequence (P23977 whole entry): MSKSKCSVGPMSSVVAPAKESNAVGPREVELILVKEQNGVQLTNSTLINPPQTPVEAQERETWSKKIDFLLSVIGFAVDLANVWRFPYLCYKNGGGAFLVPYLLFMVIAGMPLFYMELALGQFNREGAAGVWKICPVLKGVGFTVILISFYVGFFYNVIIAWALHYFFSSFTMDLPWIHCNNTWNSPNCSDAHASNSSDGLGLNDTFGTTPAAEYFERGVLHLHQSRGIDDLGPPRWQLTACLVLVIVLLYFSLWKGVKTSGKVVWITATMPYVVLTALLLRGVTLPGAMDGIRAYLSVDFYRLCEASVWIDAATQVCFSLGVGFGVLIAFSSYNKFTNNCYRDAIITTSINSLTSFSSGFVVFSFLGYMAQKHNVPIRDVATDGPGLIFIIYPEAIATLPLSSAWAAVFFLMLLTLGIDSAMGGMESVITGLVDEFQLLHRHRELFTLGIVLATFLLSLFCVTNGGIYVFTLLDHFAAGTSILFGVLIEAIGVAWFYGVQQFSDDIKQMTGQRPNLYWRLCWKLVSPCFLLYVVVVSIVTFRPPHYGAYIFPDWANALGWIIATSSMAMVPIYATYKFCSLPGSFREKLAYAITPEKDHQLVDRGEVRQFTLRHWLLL
T3 sequence (P31652 whole entry): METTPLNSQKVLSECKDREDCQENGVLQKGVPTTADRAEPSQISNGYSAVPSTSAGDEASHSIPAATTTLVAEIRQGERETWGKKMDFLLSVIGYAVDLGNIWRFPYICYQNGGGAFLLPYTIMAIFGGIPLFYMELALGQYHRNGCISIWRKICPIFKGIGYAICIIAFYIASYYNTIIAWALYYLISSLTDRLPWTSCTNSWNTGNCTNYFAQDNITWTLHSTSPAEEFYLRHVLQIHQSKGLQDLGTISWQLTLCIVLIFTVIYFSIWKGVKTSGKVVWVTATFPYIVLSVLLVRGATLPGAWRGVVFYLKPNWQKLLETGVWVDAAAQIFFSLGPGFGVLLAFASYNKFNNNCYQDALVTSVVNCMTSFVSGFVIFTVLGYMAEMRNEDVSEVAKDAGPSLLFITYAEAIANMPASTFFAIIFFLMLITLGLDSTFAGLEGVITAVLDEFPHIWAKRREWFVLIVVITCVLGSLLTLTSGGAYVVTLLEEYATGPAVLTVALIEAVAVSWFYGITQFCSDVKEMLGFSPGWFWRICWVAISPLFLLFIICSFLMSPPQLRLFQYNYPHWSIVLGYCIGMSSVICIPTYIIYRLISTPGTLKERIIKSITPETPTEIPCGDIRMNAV
Sigma intracellular receptor 2, sequence (Q5U3Y7 whole entry, looked up): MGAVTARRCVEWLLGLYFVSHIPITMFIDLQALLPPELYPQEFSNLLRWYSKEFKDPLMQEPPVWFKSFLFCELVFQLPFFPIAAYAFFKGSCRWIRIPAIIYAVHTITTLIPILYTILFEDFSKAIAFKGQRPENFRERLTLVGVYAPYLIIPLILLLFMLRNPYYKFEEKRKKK

For the compound `Clc1ccccc1N1CCN(CCCn2c3ccccc3c3ccccc32)CC1`, the Ki entry in assay [1] is “Not Active”; in assay [3], 113000 nM; in assay [4], “Not Active”. In addition, in assay [2], the IC50 was determined as 2770 nM.

With `C[C@H]1CN(CCCn2c3ccccc3c3ccccc32)C[C@H](C)N1C`, the Ki in assay [5] worked out at 552 nM; in [6], 230 nM; in assay [7], 9.37 µM; in assay [3] it was 436 nM; in [8], 373 nM. Further, the IC50 in [2] turned out to be 472 nM.

Turning to `C[C@H]1CN(CCCn2c3ccccc3c3ccccc32)C[C@H](C)N1CCCc1ccccc1`, the Ki in [5] came out at 104 nM; in [6], 145 nM; in [7] it was 2.49 µM; in [3] it was 263 nM; in assay [8], 44.5 nM. For the same compound, the IC50 in [2] was determined as 639 nM.

`C[C@H]1CN(CCCN(c2ccccc2)c2ccccc2)C[C@H](C)N1`: the Ki came out at 138 nM in [5]; 351 nM in assay [6]; 6.81 µM in assay [7]; 813 nM in assay [3]; 13100 nM in assay [8]. In assay [2], this compound gave an IC50 of 1060 nM.

For `C[C@H]1CN(CCCN(c2ccccc2)c2ccccc2)C[C@H](C)N1CCCc1ccccc1`, the Ki in [5] stood at 97.2 nM; in assay [6], 183 nM; in [7] it was 3.64 µM; in assay [3], 61 nM; in assay [8] it was 219 nM. Also, 36.6 nM corresponded to half-maximal inhibition in assay [2] (IC50).

Take `C[C@H]1CN(CCCn2c3ccccc3c3cc([N+](=O)[O-])ccc32)C[C@H](C)N1`: the Ki came out at 596 nM in assay [5]; 193 nM in assay [6]; 4.58 µM in assay [7]; 109 nM in assay [3]; 1170 nM in [8]. The IC50 in assay [2] amounted to 111 nM.

For the compound `C[C@H]1CN(CCCn2c3ccc(Br)cc3c3cc(Br)ccc32)C[C@H](C)N1`, the Ki was found to be 4420 nM in [5]; 675 nM in assay [6]; 1.3 µM in [7]; 3890 nM in assay [3]; 1130 nM in assay [8].

Regarding `C[C@H]1CN(CCCn2c3ccc([N+](=O)[O-])cc3c3cc([N+](=O)[O-])ccc32)C[C@H](C)N1`, the Ki amounted to 3.66 µM in [9], 1850 nM in [10] and 174 µM in [11]. Also, half-maximal inhibition in [2] (IC50) required 3670 nM.

As to `C[C@H]1CN(CCCn2c3ccccc3c3cc(N)ccc32)C[C@H](C)N1`, the Ki in [5] came to 5720 nM; in assay [6], 1660 nM; in [7], 13.9 µM; in assay [3], 2400 nM; in assay [8] it was 2100 nM.

On to `C[C@@H]1CN(CCCn2c3ccc(Br)cc3c3cc(Br)cc(Br)c32)C[C@@H](C)N1`, for which the Ki in [9] was 8.54 µM; in assay [12], over 6 µM; in assay [10], 1610 nM; in [11], 30.3 µM.

For the compound `c1ccc(N2CCN(CCCn3c4ccccc4c4ccccc43)CC2)cc1`, the IC50 in assay [2] turned out to be 1820 nM. For the same compound, the Ki in assay [7] was 4.12 µM; in [3], 4930 nM; in assay [4], “Not Active”.

Regarding `C[C@@H]1CN(CCCn2c3ccccc3c3ccccc32)C[C@H](C)N1` [RIMCAZOLE], in assay [2], the IC50 worked out at 140 nM. Besides, the Ki in [7] came out at 2.16 µM; in assay [3] it was 224 nM; in assay [8] it was 825 nM.
